{"source": "ChEMBL document CHEMBL1764948", "about": "“Diversonol and blennolide derivatives from the endophytic fungus Microdiplodia sp.: absolute configuration of diversonol” (2011)", "key": {"[1]": {"tested_on": "Legionella pneumophila", "assay": "Antibacterial activity against Legionella pneumophila Corby by microtiter plate assay", "type": "functional", "method_in_brief": "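Broth microdilution MIC in liquid medium in microtiter wells. Legionella pneumophila Corby grown in YEB medium (10 g ACES, 10 g yeast extract per 1000 mL water, pH 6.9, plus supplements). Value reported as the minimum inhibitory concentration.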"}, "[2]": {"tested_on": "Priestia megaterium", "assay": "Antibacterial activity against Bacillus megaterium by microtiter plate assay", "type": "functional, organism-based", "method_in_brief": "(§1)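 Minimum inhibitory concentration determined in liquid medium in microtiter wells.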"}, "[3]": {"tested_on": "Escherichia coli", "assay": "Antibacterial activity against Escherichia coli K-12 by microtiter plate assay", "type": "functional, organism-based", "method_in_brief": "as §1"}, "[4]": {"tested_on": "Microbotryum violaceum", "assay": "Antifungal activity against Microbotryum violaceum assessed as zone of inhibition measured as radius at 50 ug by agar diffusion assay", "type": "functional", "conditions": "for zone of inhibition at 50 µg/disc: read-out: IZ", "method_in_brief": "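Samples at 1 mg/mL in acetone; 50 μg applied to a 9 mm sterile filter disk on MPY agar. The plate was then sprayed with a Microbotryum violaceum suspension and incubated at 20 °C. The inhibition zone radius was measured in mm from the disk centre.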"}}, "note": "Calls of active or inactive are those of the source. The rule behind the calls is not given here.", "data": [{"molecule": "C[C@H]1Oc2cccc(O)c2C(=O)[C@@H]1O", "values": [{"measurement": "MIC", "setting": "[1]", "value": 1000, "unit": "µg/mL"}, {"measurement": "Activity", "setting": "[2]", "value": "inactive"}, {"measurement": "Activity", "setting": "[3]", "value": "inactive"}]}, {"molecule": "CN(C)[C@@H]1C(O)=C(C(N)=O)C(=O)[C@@]2(O)C(O)=C3C(=O)c4c(O)cccc4[C@@](C)(O)[C@H]3C[C@@H]12", "note": "[TETRACYCLINE]", "values": [{"measurement": "zone of inhibition at 50 µg/disc", "setting": "[4]", "value": 0, "unit": "mm"}]}, {"molecule": "CC1(C)S[C@@H]2[C@H](NC(=O)Cc3ccccc3)C(=O)N2[C@H]1C(=O)O", "note": "[PENICILLIN G]", "values": [{"measurement": "zone of inhibition at 50 µg/disc", "setting": "[4]", "value": 0, "unit": "mm"}]}, {"molecule": "NC[C@H]1O[C@H](O[C@H]2[C@H](O)[C@@H](O[C@H]3O[C@H](CO)[C@@H](O)[C@H](N)[C@H]3O)[C@H](N)C[C@@H]2N)[C@H](O)[C@@H](O)[C@@H]1O", "note": "[KANAMYCIN]", "values": [{"measurement": "MIC", "setting": "[1]", "value": 12.5, "unit": "µg/mL"}]}, {"molecule": "CC(C)=O", "note": "[ACETONE]", "values": [{"measurement": "zone of inhibition at 50 µg/disc", "setting": "[4]", "value": 0, "unit": "mm"}]}, {"molecule": "Cc1cc(O)c2c(c1)O[C@@]1(C)[C@@H](O)CC[C@H](O)[C@]1(O)C2=O", "note": "[DIVERSONOL]", "values": [{"measurement": "MIC", "setting": "[1]", "value": 1000, "unit": "µg/mL"}, {"measurement": "zone of inhibition at 50 µg/disc", "setting": "[4]", "value": 0, "unit": "mm"}, {"measurement": "Activity", "setting": "[2]", "value": "inactive"}, {"measurement": "Activity", "setting": "[3]", "value": "inactive"}]}, {"molecule": "C[C@@]12Oc3cc(CO)cc(O)c3C(=O)[C@@]1(O)[C@@H](O)CC[C@@H]2O", "note": "[MICRODIPLODIASOL]", "values": [{"measurement": "MIC", "setting": "[1]", "value": 125, "unit": "µg/mL"}, {"measurement": "Activity", "setting": "[2]", "value": "inactive"}, {"measurement": "Activity", "setting": "[3]", "value": "inactive"}]}, {"molecule": "C[C@]1([C@H]2CCC(=O)O2)CC(=O)c2c(O)cc(O)cc2O1", "note": "[MICRODIPLODIASONE]", "values": [{"measurement": "MIC", "setting": "[1]", "value": 1000, "unit": "µg/mL"}, {"measurement": "zone of inhibition at 50 µg/disc", "setting": "[4]", "value": 0, "unit": "mm"}, {"measurement": "Activity", "setting": "[2]", "value": "inactive"}, {"measurement": "Activity", "setting": "[3]", "value": "inactive"}]}, {"molecule": "COC1=CC(=O)[C@@H](O)[C@@]2(O)C(=O)c3c(O)cc(C)cc3O[C@]12C", "note": "[MICRODIPLODIASOLOL]", "values": [{"measurement": "MIC", "setting": "[1]", "value": 1000, "unit": "µg/mL"}, {"measurement": "zone of inhibition at 50 µg/disc", "setting": "[4]", "value": 6, "unit": "mm"}, {"measurement": "Activity", "setting": "[2]", "value": "inactive"}, {"measurement": "Activity", "setting": "[3]", "value": "inactive"}]}, {"molecule": "NYSTATIN", "values": [{"measurement": "inhibition zone (IZ)", "setting": "[4]", "value": 20, "unit": "mm"}]}, {"molecule": "C[C@@H]1C[C@@H]([C@H](O)CC2CC(=O)NC(=O)C2)C(=O)[C@@H](C)C1", "note": "[CYCLOHEXIMIDE]", "values": [{"measurement": "zone of inhibition at 50 µg/disc", "setting": "[4]", "value": 50, "unit": "mm"}]}, {"molecule": "CC(C)[C@@H](C)/C=C/[C@@H](C)[C@H]1CC[C@H]2C3=CC=C4C[C@@H](O)CC[C@]4(C)[C@H]3CC[C@]12C", "note": "[ERGOSTEROL]", "values": [{"measurement": "MIC", "setting": "[1]", "value": 250, "unit": "µg/mL"}, {"measurement": "Activity", "setting": "[4]", "value": "inactive"}, {"measurement": "Activity", "setting": "[2]", "value": "inactive"}, {"measurement": "Activity", "setting": "[3]", "value": "inactive"}]}]}
